According to ChEMBL document CHEMBL1135487, “Structure-activity relationship for enhancement of paracellular permeability across Caco-2 cell monolayers by 3-alkylamido-2-alkoxypropylphosphocholines” (J Med Chem, 2002):

Experiments:
Caco-2 [1] = test: Increase in the mannitol flux by 10-fold (EC10x) of the control value; assay type: functional, Homo sapiens
Outline: (§1)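 Caco-2 monolayers on filters, TEER 600–800 Ω·cm². Enhancer at 0.01–5.0 mM in HBSS applied apically for 20 min, then washed out. Apical side then given 0.1 mM [3H]mannitol, 37 °C, sink conditions. Basolateral samples taken at 20, 40, 60 and 90 min and counted by liquid scintillation. EC10x = concentration raising mannitol permeability 10-fold over control; triplicate.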

Caco-2 [2] = test: Decrease in the trans-epithelial electrical resistance(TEER) in Caco-2 cell monolayers; assay type: functional, cell-based; details: Homo sapiens
Outline: (§2)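 Caco-2 cells (passage 45–55) grown on 1.0 cm² polycarbonate filters for 20–22 days and equilibrated 1 h in HBSS (25 mM HEPES, 25 mM glucose, pH 7.4) at 37 °C; monolayers with TEER 600–800 Ω·cm² used. Compound applied apically in HBSS at various concentrations for 20 min at room temperature. TEER read by voltohmmeter, blank filter subtracted. EC50 = concentration cutting TEER 50% versus untreated; triplicate, mean ± SD.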

[3] = Concentration to decrease mitochondrial dehydrogenase vs concentration to decrease TEER (IC50/EC50); assay type: functional
Outline: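 Ratio of two values measured on Caco-2 cells (passage 45–55). IC50: cells grown 96 h, exposed 20 min to phospholipid in HBSS, MTT added for 120 min more, SDS/HCl-isobutanol stop, absorbance 590 nm. EC50: 20–22-day monolayers (TEER 600–800 Ω·cm²), 20 min apical exposure in HBSS at room temperature, 50% TEER fall vs untreated. Triplicates.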

Caco-2 [4] = test: Critical Micelle Concentration (CMC) determined by fluorescence assay using DPH as a probe; assay type: functional, Homo sapiens
Outline: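 Aqueous phosphocholine solutions over a concentration range received DPH (1 µL of 10 mM stock in THF per 2 mL). They were held 30 min in the dark at room temperature, then fluorescence was read (ex 365, em 460 nm). CMC was taken as the intersection of linear fits below and above the intensity inflection; mean of triplicates.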

Caco-2 [5] = test: Concentration to decrease the transepithelial electrical resistance (TEER) in Caco-2 cell monolayers; assay type: functional, cell-based; details: Homo sapiens; outline: as §2
Caco-2 [6] = test: Concentration to increase the mannitol flux by 10-fold (EC10x) of the control value; assay type: functional, Homo sapiens; outline: as §1

SMILES	EC10x (Caco-2 [1]) [mM]	EC50 (Caco-2 [2]) [mM]	Potency index [3]	CMC (Caco-2 [4]) [µM]	EC50 (Caco-2 [5]) [mM]	EC10x (Caco-2 [6]) [mM]
CCCCCCCCCCCCOC(CNC(=O)CCCCCCCCC)COP(=O)([O-])OCC[N+](C)(C)C (centres undefined)	>3	1.04	1.92			
CCCCCCCCCCCCCCCCOC(CNC(=O)CCCCC)COP(=O)([O-])OCC[N+](C)(C)C (centres undefined)	1.35	0.3	0.93			
CCCCCCCCCCCCCCCC(=O)NCC(COP(=O)([O-])OCC[N+](C)(C)C)OCCCCCCCCCC (centres undefined)	>2	> 2				
CCCCCCCCCCCCCCCCCCOC(CNC(C)=O)COP(=O)([O-])OCC[N+](C)(C)C (centres undefined)	0.34	0.09	1.11			
CCCCCCCCCCCCCCCCOC(CNC(=O)CCCCCCCCC)COP(=O)([O-])OCC[N+](C)(C)C (centres undefined)	>2	> 2				
CCCCCCCCCCCCCCOC(CNC(=O)CCCCCCCCC)COP(=O)([O-])OCC[N+](C)(C)C (centres undefined)	>2	> 2				
CCCCCCCCCC(=O)NCC(COP(=O)([O-])OCC[N+](C)(C)C)OCCCCCCCC (centres undefined)			1.27	55.3	0.3	1.21
CCCCCCCCCCCCCCCC(=O)NCC(COP(=O)([O-])OCC[N+](C)(C)C)OCCCCCC (centres undefined)	1.61	0.52	0.6			
CCCCCCCCCCCCCCCC(=O)NCC(COP(=O)([O-])OCC[N+](C)(C)C)OCCCCCCCCCCCC (centres undefined)	>1	> 1				
CCCCCCCCCC(=O)NCC(COP(=O)([O-])OCC[N+](C)(C)C)OCCCC (centres undefined)	>5	3.19	1.24	1170		
CCCCCCCCCCCCCCCC(=O)NCC(COP(=O)([O-])OCC[N+](C)(C)C)OCCCCCCCC (centres undefined)	>5	> 5				
CCCCCCCCCCCCCCCC(=O)NCC(COP(=O)([O-])OCC[N+](C)(C)C)OCCCC (centres undefined)	0.48	0.09	1.11			
CCCCCCCC(=O)NCC(COP(=O)([O-])OCC[N+](C)(C)C)OCCCCCC (centres undefined)	>5	> 5				
CCCCCCCCCCCCCC(=O)NCC(COP(=O)([O-])OCC[N+](C)(C)C)OCC (centres undefined)	0.89	0.08	2	148		
CCCCCCCCCCCCCCCCOC(CNC(=O)CCCCCCCCCCC)COP(=O)([O-])OCC[N+](C)(C)C (centres undefined)	>0.5	> 0.5				
CCCCOC(CNC(=O)CCC)COP(=O)([O-])OCC[N+](C)(C)C (centres undefined)	>5	> 5				
CCCCCCCCCCCCOC(CNC(C)=O)COP(=O)([O-])OCC[N+](C)(C)C (centres undefined)	4.27	0.78	1.72			
CCCCCCCCCC(=O)NCC(COP(=O)([O-])OCC[N+](C)(C)C)OCCCCCC (centres undefined)	0.73	0.42	2.38			
CCCCCCCCCCCCCCCCCC(=O)NCC(COP(=O)([O-])OCC[N+](C)(C)C)OCCCCCCCC (centres undefined)	>5	> 5				
CCCCCCCCCCCCCCCCOC(CNC(C)=O)COP(=O)([O-])OCC[N+](C)(C)C (centres undefined)	0.35	0.07	1.43			
CCCCCCCC(=O)NCC(COP(=O)([O-])OCC[N+](C)(C)C)OCCCC (centres undefined)	>5	> 5				
CCCCCCCCCCCC(=O)NCC(COP(=O)([O-])OCC[N+](C)(C)C)OCCCCCC (centres undefined)	1.01	0.19	0.84			
